Assays:
[1] = system: Corynespora cassiicola; assay: Fungicidal activity Corynespora cassiicola assessed as inhibition of mycelium growth at 50 mg/L at 24 degC measured after 2 days; settings: 48 h
[2] = system: Plutella xylostella; assay: Insecticidal activity against Plutella xylostella (diamondback moth) assessed as mortality at 600 mg/L measured after 72 hr; assay type: functional
[3] = system: Botrytis cinerea; assay: Fungicidal activity Botrytis cinerea assessed as inhibition of mycelium growth at 50 mg/L at 24 degC measured after 2 days; settings: 48 h
[4] = system: Corynespora cassiicola; assay: Fungicidal activity Corynespora cassiicola assessed as inhibition of mycelium growth at 50 mg/L at 24 degC measured after 2 days; assay type: functional; settings: 48 h
Method in brief: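 Mycelial growth assay on potato dextrose agar. The compound, as a 50 mg L^-1 DMF solution, is mixed into the PDA and a fungus cake is placed on it. DMF serves as blank. Plates are incubated at 24 ± 0.5 °C for 2 days. Mycelial diameters are measured and the inhibitory rate is calculated from them. Three replicates.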

[5] = system: Culex pipiens pallens; assay: Larvicidal activity against fourth-instar Culex pipiens pallens (mosquito) assessed as mortality at 2000 mg/L measured after 8 days; assay type: functional; settings: 192 h
Method in brief: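 Twenty fourth-instar Culex pipiens pallens larvae are placed in 10 mL of the test solution (acetone/distilled water, final 2000 mg L^-1) and reared for 8 days. Mortality is recorded as percent dead. Acetone serves as blank. Four replicates.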

[6] = system: Fusarium oxysporum; assay: Fungicidal activity Fusarium oxysporum assessed as inhibition of mycelium growth at 50 mg/L at 24 degC measured after 2 days; settings: 48 h
[7] = system: Plutella xylostella; assay: Insecticidal activity against Plutella xylostella assessed as mortality at 5 mg/L measured after 72 hr; assay type: functional

O=C(NC(=O)c1ccccc1Cl)OCc1ccc(-c2ccc(F)cc2)o1 showed an inhibition at 50 µg/mL [1] of 38.6%, a mortality at 600 µg/mL [2] of 0% and an inhibition at 50 µg/mL [3] of 40.6%. The inhibition at 50 µg/mL [4] was 60.6%, the mortality at 2000 µg/mL [5] was 10% and the inhibition at 50 µg/mL [6] was 4.46%.

For O=C(NC(=O)c1c(F)cccc1F)OCc1ccc(-c2ccccc2Cl)o1, the inhibition at 50 µg/mL [1] was 43.5%, the mortality at 600 µg/mL [2] was 0% and the inhibition at 50 µg/mL [3] was 66.6%. For the same compound, the inhibition at 50 µg/mL [4] was 36.6%, the mortality at 2000 µg/mL [5] was 0% and the inhibition at 50 µg/mL [6] was 41.2%.

O=C(NC(=O)c1c(F)cccc1F)OCc1ccc(-c2cccc(Cl)c2)o1 was tested, and the inhibition at 50 µg/mL [1] was 50.5%, the mortality at 600 µg/mL [2] was 0% and the inhibition at 50 µg/mL [3] was 63.5%. It also gave a mortality at 2000 µg/mL [5] of 10% and an inhibition at 50 µg/mL [6] of 45.4%.

Compound O=C(NC(=O)c1c(F)cccc1F)OCc1ccc(-c2ccc(Cl)cc2)o1 has an inhibition at 50 µg/mL [1] of 71.6%, a mortality at 600 µg/mL [2] of 0% and an inhibition at 50 µg/mL [3] of 100%. The mortality at 2000 µg/mL [5] was 10% and the inhibition at 50 µg/mL [6] was 92.3%.

With O=C(NC(=O)c1c(F)cccc1F)OCc1ccc(-c2ccccc2Br)o1 the inhibition at 50 µg/mL [1] was 52.2%, the mortality at 600 µg/mL [2] was 10% and the inhibition at 50 µg/mL [3] was 54.3%. For the same compound, the mortality at 2000 µg/mL [5] was 20% and the inhibition at 50 µg/mL [6] was 42.3%.

Work on O=C(NC(=O)c1c(F)cccc1F)OCc1ccc(-c2ccc(Br)cc2)o1 yielded an inhibition at 50 µg/mL [1] of 57.8%, a mortality at 600 µg/mL [2] of 10% and an inhibition at 50 µg/mL [3] of 62.2%. For the same compound, the inhibition at 50 µg/mL [4] was 63.3%, the mortality at 2000 µg/mL [5] was 0% and the inhibition at 50 µg/mL [6] was 7.38%.

O=C(NC(=O)c1c(Cl)cccc1Cl)OCc1ccc(-c2ccccc2F)o1 was tested, and the inhibition at 50 µg/mL [1] was 36%, the mortality at 600 µg/mL [2] was 10% and the inhibition at 50 µg/mL [3] was 57.3%. The inhibition at 50 µg/mL [4] was 70.4%, the mortality at 2000 µg/mL [5] was 0% and the inhibition at 50 µg/mL [6] was 1.5%.

Work on O=C(NC(=O)c1c(Cl)cccc1Cl)OCc1ccc(-c2cccc(F)c2)o1 yielded an inhibition at 50 µg/mL [1] of 12.9%, a mortality at 600 µg/mL [2] of 20% and an inhibition at 50 µg/mL [3] of 32.6%. For the same compound, the inhibition at 50 µg/mL [4] was 62%, the mortality at 2000 µg/mL [5] was 10% and the inhibition at 50 µg/mL [6] was 8.82%.

O=C(NC(=O)c1c(Cl)cccc1Cl)OCc1ccc(-c2ccc(F)cc2)o1 showed an inhibition at 50 µg/mL [1] of 37.3%, a mortality at 600 µg/mL [2] of 0% and an inhibition at 50 µg/mL [3] of 37.1%. The inhibition at 50 µg/mL [4] was 72.7%, the mortality at 2000 µg/mL [5] was 0% and the inhibition at 50 µg/mL [6] was 35.3%.

Compound O=C(NC(=O)c1c(Cl)cccc1Cl)OCc1ccc(-c2ccc(F)cc2F)o1 has an inhibition at 50 µg/mL [1] of 16%, a mortality at 600 µg/mL [2] of 1% and an inhibition at 50 µg/mL [3] of 27.9%. For the same compound, the inhibition at 50 µg/mL [4] was 63.3%, the mortality at 2000 µg/mL [5] was 10% and the inhibition at 50 µg/mL [6] was 15.9%.

Compound O=C(NC(=O)c1c(Cl)cccc1Cl)OCc1ccc(-c2ccccc2Cl)o1 has an inhibition at 50 µg/mL [1] of 34.7%, a mortality at 600 µg/mL [2] of 0% and an inhibition at 50 µg/mL [3] of 41.4%. It also gave an inhibition at 50 µg/mL [4] of 83.1%, a mortality at 2000 µg/mL [5] of 0% and an inhibition at 50 µg/mL [6] of 35.3%.

Compound O=C(NC(=O)c1c(Cl)cccc1Cl)OCc1ccc(-c2cccc(Cl)c2)o1 has an inhibition at 50 µg/mL [1] of 19%, a mortality at 600 µg/mL [2] of 10% and an inhibition at 50 µg/mL [3] of 13%. For the same compound, the inhibition at 50 µg/mL [4] was 53.3%, the mortality at 2000 µg/mL [5] was 10% and the inhibition at 50 µg/mL [6] was 14.5%.

Work on O=C(NC(=O)c1c(Cl)cccc1Cl)OCc1ccc(-c2ccc(Cl)cc2)o1 yielded an inhibition at 50 µg/mL [1] of 33.3%, a mortality at 600 µg/mL [2] of 10% and an inhibition at 50 µg/mL [3] of 48.1%. The inhibition at 50 µg/mL [4] was 67.9%, the mortality at 2000 µg/mL [5] was 0% and the inhibition at 50 µg/mL [6] was 44.6%.

O=C(NC(=O)c1c(Cl)cccc1Cl)OCc1ccc(-c2ccccc2Br)o1 gave an inhibition at 50 µg/mL [1] of 39.9%, a mortality at 600 µg/mL [2] of 0% and an inhibition at 50 µg/mL [3] of 44.8%. It also gave an inhibition at 50 µg/mL [4] of 79.2%, a mortality at 2000 µg/mL [5] of 0% and an inhibition at 50 µg/mL [6] of 42.3%.

Work on O=C(NC(=O)c1c(Cl)cccc1Cl)OCc1ccc(-c2ccc(Br)cc2)o1 yielded an inhibition at 50 µg/mL [1] of 54.4%, a mortality at 600 µg/mL [2] of 0% and an inhibition at 50 µg/mL [3] of 52.8%. It also gave an inhibition at 50 µg/mL [4] of 64.7%, a mortality at 2000 µg/mL [5] of 10% and an inhibition at 50 µg/mL [6] of 32.8%.

Work on O=C(NC(=O)c1ccccc1Cl)OCc1ccc(-c2ccccc2F)o1 yielded an inhibition at 50 µg/mL [1] of 26.3%, a mortality at 600 µg/mL [2] of 0% and an inhibition at 50 µg/mL [3] of 34.4%. It also gave an inhibition at 50 µg/mL [4] of 65.3%, a mortality at 2000 µg/mL [5] of 10% and an inhibition at 50 µg/mL [6] of 1.5%.

O=C(NC(=O)c1ccccc1Cl)OCc1ccc(-c2cccc(F)c2)o1 gave an inhibition at 50 µg/mL [1] of 37.3%, a mortality at 600 µg/mL [2] of 0% and an inhibition at 50 µg/mL [3] of 48.9%. It also gave an inhibition at 50 µg/mL [4] of 53.3%, a mortality at 2000 µg/mL [5] of 10% and an inhibition at 50 µg/mL [6] of 14.5%.

With O=C(NC(=O)c1ccccc1Cl)OCc1ccc(-c2ccccc2Cl)o1 the inhibition at 50 µg/mL [1] was 43.8%, the mortality at 600 µg/mL [2] was 0% and the inhibition at 50 µg/mL [3] was 25%. The inhibition at 50 µg/mL [4] was 69.8%, the mortality at 2000 µg/mL [5] was 20% and the inhibition at 50 µg/mL [6] was 0%.

In the case of O=C(NC(=O)c1ccccc1Cl)OCc1ccc(-c2cccc(Cl)c2)o1, the inhibition at 50 µg/mL [1] is reported as 24.9%, the mortality at 600 µg/mL [2] is reported as 0% and the inhibition at 50 µg/mL [3] is reported as 24.1%. The inhibition at 50 µg/mL [4] was 38.6%, the mortality at 2000 µg/mL [5] was 0% and the inhibition at 50 µg/mL [6] was -3.03%.

O=C(NC(=O)c1ccccc1Cl)OCc1ccc(-c2ccc(Cl)cc2)o1 showed an inhibition at 50 µg/mL [1] of 66%, a mortality at 600 µg/mL [2] of 0% and an inhibition at 50 µg/mL [3] of 55.1%. It also gave an inhibition at 50 µg/mL [4] of 75.5%, a mortality at 2000 µg/mL [5] of 10% and an inhibition at 50 µg/mL [6] of 14.5%.

O=C(NC(=O)c1ccccc1Cl)OCc1ccc(-c2ccccc2Br)o1 showed an inhibition at 50 µg/mL [1] of 42.5%, a mortality at 600 µg/mL [2] of 0% and an inhibition at 50 µg/mL [3] of 54.3%. The inhibition at 50 µg/mL [4] was 67.3%, the mortality at 2000 µg/mL [5] was 0% and the inhibition at 50 µg/mL [6] was 25.2%.

Compound O=C(NC(=O)c1ccccc1Cl)OCc1ccc(-c2ccc(Br)cc2)o1 has an inhibition at 50 µg/mL [1] of 59.9%, a mortality at 600 µg/mL [2] of 0% and an inhibition at 50 µg/mL [3] of 34.4%. It also gave an inhibition at 50 µg/mL [4] of 50.2%, a mortality at 2000 µg/mL [5] of 10% and an inhibition at 50 µg/mL [6] of 10.2%.

In the case of O=C(NC(=O)c1c(F)cccc1F)OCc1ccc(-c2ccccc2F)o1, the inhibition at 50 µg/mL [1] is reported as 44.5%, the mortality at 600 µg/mL [2] is reported as 0% and the inhibition at 50 µg/mL [3] is reported as 70.4%. For the same compound, the mortality at 2000 µg/mL [5] was 0% and the inhibition at 50 µg/mL [6] was 44.6%.

O=C(NC(=O)c1c(F)cccc1F)OCc1ccc(-c2cccc(F)c2)o1 was tested, and the inhibition at 50 µg/mL [1] was 31.5%, the mortality at 600 µg/mL [2] was 0% and the inhibition at 50 µg/mL [3] was 60.4%. The inhibition at 50 µg/mL [4] was 38.4%, the mortality at 2000 µg/mL [5] was 10% and the inhibition at 50 µg/mL [6] was 7.63%.

O=C(NC(=O)c1c(F)cccc1F)OCc1ccc(-c2ccc(F)cc2)o1 was tested, and the inhibition at 50 µg/mL [1] was 22.1%, the mortality at 600 µg/mL [2] was 10% and the inhibition at 50 µg/mL [3] was 58.5%. It also gave an inhibition at 50 µg/mL [4] of 56%, a mortality at 2000 µg/mL [5] of 0% and an inhibition at 50 µg/mL [6] of 49.4%.

For O=C(NC(=O)c1c(F)cccc1F)OCc1ccc(-c2ccc(F)cc2F)o1, the inhibition at 50 µg/mL [1] was 42.5%, the mortality at 600 µg/mL [2] was 0% and the inhibition at 50 µg/mL [3] was 64%. It also gave a mortality at 2000 µg/mL [5] of 10% and an inhibition at 50 µg/mL [6] of 44.6%.

N#Cc1c(Cl)c(Cl)c(Cl)c(C#N)c1Cl [CHLOROTHALONIL] showed an inhibition at 50 µg/mL [1] of 23.3%.

N#Cc1nn(-c2c(Cl)cc(C(F)(F)F)cc2Cl)c(N)c1[S+]([O-])C(F)(F)F (stereo unspecified) [FIPRONIL] gave a mortality at 5 µg/mL [7] of 100%.

Compound Cc1cc(C)nc(Nc2ccccc2)n1 [PYRIMETHANIL] has an inhibition at 50 µg/mL [3] of 48.9%.

For CC(C)(C)N(NC(=O)c1ccccc1)C(=O)c1ccccc1 [RH-5849], the mortality at 2000 µg/mL [5] was 0%.

Compound COC(=O)NC(=S)Nc1ccccc1NC(=S)NC(=O)OC [THIOPHANATE METHYL] has an inhibition at 50 µg/mL [6] of 34.2%.
